Measurements taken from ChEMBL document CHEMBL1127636, “The development of cyclic sulfolanes as novel and high-affinity P2 ligands for HIV-1 protease inhibitors” (J Med Chem, 1994).

Assays:
[1] = molecular target: Human immunodeficiency virus type 1 protease (Human immunodeficiency virus 1, UniProt Q72874); assay: Inhibitory activity against HIV-1 protease
[2] = system: Human immunodeficiency virus 1; assay: Inhibition of HIV-1 in MT-4 human T-lymphoid cells infected with IIIb isolate; format: functional; conditions: Human immunodeficiency virus 1, T-lymphoid; read-out: CIC95
Summary of the method: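 Unless otherwise indicated, each value is from a single determination (n = 1).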

| SMILES | IC50 [1] [nM] | IC95 [2] [nM] |
| --- | --- | --- |
| CC(C)(C)NC(=O)[C@@H]1C[C@@H]2CCCC[C@@H]2CN1C[C@@H](O)[C@H](Cc1ccccc1)NC(=O)O[C@@H]1CCCS(=O)(=O)C1 | 2070 | – |
| CC(C)(C)NC(=O)[C@@H]1C[C@@H]2CCCC[C@@H]2CN1C[C@@H](O)[C@H](Cc1ccccc1)NC(=O)OC1CS(=O)(=O)C1 | 104 | – |
| C[C@H]1CS(=O)(=O)C[C@H]1OC(=O)N[C@@H](Cc1ccccc1)[C@H](O)CN1C[C@H]2CCCC[C@H]2C[C@H]1C(=O)NC(C)(C)C | 70 | 800 |
| CC(C)(C)NC(=O)[C@@H]1C[C@@H]2CCC[C@@H]2CN1C[C@@H](O)[C@H](Cc1ccccc1)NC(=O)O[C@H]1CCS(=O)(=O)C1 | 11.3 | > 200 |
| CCCC[C@H]1[C@@H](OC(=O)N[C@@H](Cc2ccccc2)[C@H](O)CN2C[C@H]3CCCC[C@H]3C[C@H]2C(=O)NC(C)(C)C)CCS1(=O)=O | 14.9 | 400 |
| CC[C@H]1[C@@H](OC(=O)N[C@@H](Cc2ccccc2)[C@H](O)CN2C[C@H]3CCCC[C@H]3C[C@H]2C(=O)NC(C)(C)C)CCS1(=O)=O | – | 400 |
| CCC[C@@H]1[C@H](OC(=O)N[C@@H](Cc2ccccc2)[C@H](O)CN2C[C@H]3CCCC[C@H]3C[C@H]2C(=O)NC(C)(C)C)CCS1(=O)=O | 20.1 | 800 |
| CC(C)[C@@H]1[C@H](OC(=O)N[C@@H](Cc2ccccc2)[C@H](O)CN2C[C@H]3CCC[C@H]3C[C@H]2C(=O)NC(C)(C)C)CCS1(=O)=O | 3 | 100 |
| C[C@@H]1[C@H](OC(=O)N[C@@H](Cc2ccccc2)[C@H](O)CN2C[C@H]3CCCC[C@H]3C[C@H]2C(=O)NC(C)(C)C)CCS1(=O)=O | – | 200 |
| CC(C)(C)NC(=O)[C@@H]1C[C@@H]2CCCC[C@@H]2CN1C[C@@H](O)[C@H](Cc1ccccc1)NC(=O)O[C@H]1CCCS(=O)(=O)C1 | 1750 | – |
| CC(C)(C)NC(=O)[C@@H]1C[C@@H]2CCCC[C@@H]2CN1C[C@@H](O)[C@H](Cc1ccccc1)NC(=O)O[C@H]1CCS(=O)(=O)[C@H]1C1CCCC1 | 6.2 | 400 |
| C[C@@H]1OCC[C@@H]1OC(=O)N[C@@H](Cc1ccccc1)[C@H](O)CN1C[C@H]2CCCC[C@H]2C[C@H]1C(=O)NC(C)(C)C | – | 400 |
| CC(C)(C)NC(=O)[C@@H]1C[C@@H]2CCCC[C@@H]2CN1C[C@@H](O)[C@H](Cc1ccccc1)NC(=O)O[C@H]1CCSC1 | 132 | – |
| CC(C)[C@@H]1[C@H](OC(=O)N[C@@H](Cc2ccccc2)[C@H](O)CN2C[C@H]3CCCC[C@H]3C[C@H]2C(=O)NC(C)(C)C)CCS1(=O)=O | 3.5 | 50 |
| C[C@@H]1C[C@H](OC(=O)N[C@@H](Cc2ccccc2)[C@H](O)CN2C[C@H]3CCCC[C@H]3C[C@H]2C(=O)NC(C)(C)C)CS1(=O)=O | 82 | > 400 |
| C[C@H]1OCC[C@H]1OC(=O)N[C@@H](Cc1ccccc1)[C@H](O)CN1C[C@H]2CCCC[C@H]2C[C@H]1C(=O)NC(C)(C)C | – | 1600 |
| C[C@H]1C[C@@H](OC(=O)N[C@@H](Cc2ccccc2)[C@H](O)CN2C[C@H]3CCCC[C@H]3C[C@H]2C(=O)NC(C)(C)C)CS1(=O)=O | 1600 | – |
| CC(C)(C)NC(=O)[C@@H]1C[C@@H]2CCCC[C@@H]2CN1C[C@@H](O)[C@H](Cc1ccccc1)NC(=O)O[C@@H]1CCS(=O)(=O)[C@@H]1C1CCCC1 | 22.6 | 1500 |
| CC(C)[C@H]1[C@@H](OC(=O)N[C@@H](Cc2ccccc2)[C@H](O)CN2C[C@H]3CCCC[C@H]3C[C@H]2C(=O)NC(C)(C)C)CCS1(=O)=O | – | 200 |
| C[C@H]1[C@@H](OC(=O)N[C@@H](Cc2ccccc2)[C@H](O)CN2C[C@H]3CCCC[C@H]3C[C@H]2C(=O)NC(C)(C)C)CCS1(=O)=O | – | 200 |
| CCC[C@H]1[C@@H](OC(=O)N[C@@H](Cc2ccccc2)[C@H](O)CN2C[C@H]3CCCC[C@H]3C[C@H]2C(=O)NC(C)(C)C)CCS1(=O)=O | 6.2 | 400 |
| CC(C)(C)NC(=O)[C@@H]1C[C@@H]2CCCC[C@@H]2CN1C[C@@H](O)[C@H](Cc1ccccc1)NC(=O)O[C@H]1CCOC1 | – | 800 |
| C[C@@H]1CS(=O)(=O)C[C@@H]1OC(=O)N[C@@H](Cc1ccccc1)[C@H](O)CN1C[C@H]2CCCC[C@H]2C[C@H]1C(=O)NC(C)(C)C | 216 | 800 |
| CC(C)(C)NC(=O)[C@@H]1C[C@@H]2CCCC[C@@H]2CN1C[C@@H](O)[C@H](Cc1ccccc1)NC(=O)O[C@@H]1CCS(=O)(=O)C1 | – | > 800 |
| CC(C)(C)NC(=O)[C@@H]1C[C@@H]2CCCC[C@@H]2CN1C[C@@H](O)[C@H](Cc1ccccc1)NC(=O)O[C@@H]1CCSC1 | 220 | – |
| CC[C@@H]1[C@H](OC(=O)N[C@@H](Cc2ccccc2)[C@H](O)CN2C[C@H]3CCCC[C@H]3C[C@H]2C(=O)NC(C)(C)C)CCS1(=O)=O | – | 800 |
| C[C@H]1[C@@H](OC(=O)N[C@@H](Cc2ccccc2)[C@H](O)CN2C[C@H]3CCC[C@H]3C[C@H]2C(=O)NC(C)(C)C)CCS1(=O)=O | 12.6 | 100 |
| CC(C)(C)NC(=O)[C@@H]1C[C@@H]2CCCC[C@@H]2CN1C[C@@H](O)[C@H](Cc1ccccc1)NC(=O)O[C@H]1CCS(=O)(=O)C1 | 76 | 364 |
| CC(C)(C)NC(=O)[C@@H]1C[C@@H]2CCC[C@@H]2CN1C[C@@H](O)[C@H](Cc1ccccc1)NC(=O)O[C@H]1CCOC1 | 61 | 400 |
| CCCC[C@@H]1[C@H](OC(=O)N[C@@H](Cc2ccccc2)[C@H](O)CN2C[C@H]3CCCC[C@H]3C[C@H]2C(=O)NC(C)(C)C)CCS1(=O)=O | 45.8 | 800 |
